Experiment [1] relates to Mycobacterium tuberculosis. The experiment is described as follows: In vitro inhibition of Mycobacterium tuberculosis H37Rv, determined at 2 ug/mL. In kind it is functional. In a few lines: (§1)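 M. tuberculosis H37Rv (Pasteur) grown twice for 1 week each in Dubos broth at 37 °C, washed, then filtered to remove clumps. 25 × 10⁴ CFU per well in RPMI 1640 with 5 mM HEPES, 2 mM L-glutamine and 2% FBS. Compound added from DMSO stock; 5,6-[³H]-uracil added at 24 h, then 18 h at 37 °C.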

Experiment [2] relates to Mycobacterium tuberculosis. The experiment is described as follows: In vitro inhibition of Mycobacterium tuberculosis H37Rv, determined at 20 ug/mL. The format is functional. An outline of the steps:
as §1

For experiment [3], the system named is Mycobacterium tuberculosis. Briefly: In vitro inhibition of Mycobacterium tuberculosis H37Rv, determined at 0.2 ug/mL. The format is functional. In a few lines:
as §1

Experiment [4] concerns the target T1, Amine oxidase [flavin-containing] B (Rattus norvegicus, UniProt P19643).
T1 sequence (P19643 whole entry): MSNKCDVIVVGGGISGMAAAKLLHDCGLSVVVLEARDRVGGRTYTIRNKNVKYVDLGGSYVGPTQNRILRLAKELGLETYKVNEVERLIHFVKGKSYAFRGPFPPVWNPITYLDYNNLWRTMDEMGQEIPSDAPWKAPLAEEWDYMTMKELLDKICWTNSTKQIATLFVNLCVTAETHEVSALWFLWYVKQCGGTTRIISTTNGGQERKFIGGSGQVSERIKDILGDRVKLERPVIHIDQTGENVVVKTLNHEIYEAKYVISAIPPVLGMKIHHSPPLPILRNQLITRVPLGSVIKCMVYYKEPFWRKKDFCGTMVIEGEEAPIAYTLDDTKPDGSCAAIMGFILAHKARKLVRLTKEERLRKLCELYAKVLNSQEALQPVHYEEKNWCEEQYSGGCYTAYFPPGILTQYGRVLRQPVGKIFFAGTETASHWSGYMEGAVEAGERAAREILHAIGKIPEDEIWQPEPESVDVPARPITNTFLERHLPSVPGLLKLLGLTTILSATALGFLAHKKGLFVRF
Briefly: Inhibition of Monoamine oxidase B from rat liver mitochondria. An outline of the steps: (§2)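 Rat liver mitochondria from differential centrifugation, in 50 mM phosphate buffer pH 7.4. Preincubated with inhibitor (10⁻⁸–10⁻³ or 10⁻⁴ M) for 60 min at 37 °C. MAO-B activity measured radiometrically as ¹⁴C-aldehyde formed from 10 μM [¹⁴C]-phenylethylamine; IC50 reported.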

Experiment [5] has as its target T2, Amine oxidase [flavin-containing] A (Rattus norvegicus, UniProt P21396).
T2 sequence (P21396 whole entry): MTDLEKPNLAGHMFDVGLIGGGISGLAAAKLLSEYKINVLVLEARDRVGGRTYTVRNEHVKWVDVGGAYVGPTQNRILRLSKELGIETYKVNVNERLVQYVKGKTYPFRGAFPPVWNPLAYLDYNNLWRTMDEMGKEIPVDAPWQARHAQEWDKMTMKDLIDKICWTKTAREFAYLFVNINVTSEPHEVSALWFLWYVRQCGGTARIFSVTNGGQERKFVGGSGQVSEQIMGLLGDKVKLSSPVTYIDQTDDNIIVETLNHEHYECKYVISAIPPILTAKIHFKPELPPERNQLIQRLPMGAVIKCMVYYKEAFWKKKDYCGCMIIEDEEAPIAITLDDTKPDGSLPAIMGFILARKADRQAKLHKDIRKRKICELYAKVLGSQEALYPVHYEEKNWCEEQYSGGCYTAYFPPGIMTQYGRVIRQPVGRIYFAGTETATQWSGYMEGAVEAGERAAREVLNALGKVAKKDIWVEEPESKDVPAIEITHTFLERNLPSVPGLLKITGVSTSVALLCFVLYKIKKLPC
The experiment is described as follows: Inhibitory activity of compound against Monoamine oxidase A isolated from rat liver mitochondria using [14C]5-HT creatinine sulfate; NI denotes no inhibition at 1000 uM. An outline of the steps: (§3)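 Rat liver mitochondria from differential centrifugation, in 50 mM phosphate buffer pH 7.4. Preincubated with inhibitor (10⁻⁸–10⁻³ or 10⁻⁴ M) for 60 min at 37 °C. MAO-A activity measured radiometrically as ¹⁴C-aldehyde formed from 0.1 mM [¹⁴C]-5-hydroxytryptamine creatinine sulfate; IC50 reported.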

The target of experiment [6] is T2, Amine oxidase [flavin-containing] A. Briefly: Inhibition of Monoamine oxidase A from rat liver mitochondria. In a few lines:
as §3

Experiment [7] deals with T1, Amine oxidase [flavin-containing] B. The experiment is described as follows: Inhibitory activity against Monoamine oxidase B isolated from rat liver mitochondria using [14C]phenylethylamine; NI denotes no inhibition at 1000 uM. In a few lines:
as §2

The subject of experiment [8] is Mycobacterium tuberculosis. The experiment is described as follows: Minimal inhibitory activity of compound against Mycobacterium tuberculosis H37Rv. The format is functional. In a few lines:
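Same H37Rv [³H]-uracil incorporation assay: compound at final 20, 2.0 and 0.2 μg/mL, 24 h, then 1 μCi 5,6-[³H]-uracil for 18 h at 37 °C, harvested on filters, scintillation counted, triplicate. MIC50 is the concentration giving 50% reduction in cpm versus drug-free plate at the same bacterial dilution.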

≈ marks a conversion by molar mass, not a printed value.

`CCn1c2ccccc2c2nnc(N)c(-c3ccc(C)cc3)c21`: the inhibition at 2 µg/mL in experiment [1] amounted to 0%. In experiment [2], this molecule gave an inhibition at 20 µg/mL of 30.1%. In addition, the inhibition at 0.2 µg/mL in experiment [3] worked out at 0%. The half-maximal inhibitory concentration (IC50) in experiment [4] is 11 µM; in experiment [5], “No inhibition”.

For `Nc1[nH]nc2c3ccccc3nc-2c1-c1ccccc1F`, the inhibition at 2 µg/mL in experiment [1] came out at 0%. In addition, the inhibition at 20 µg/mL in experiment [2] was 40.3%. In addition, the 50% inhibitory concentration (IC50) in experiment [6] was 631 µM; in experiment [7], “No inhibition”. For the same molecule, the inhibition at 0.2 µg/mL in experiment [3] came to 0%.

Regarding `CCn1c2ccccc2c2nnc(N)c(-c3ccccc3)c21`, in experiment [1], the inhibition at 2 µg/mL is 0%. Also, the inhibition at 20 µg/mL in experiment [2] came to 40.3%. Further, the inhibition at 0.2 µg/mL in experiment [3] worked out at 0%. For the same molecule, the IC50 in experiment [4] was 72 µM; in experiment [5], “No inhibition”.

With `CC(C)c1ccc(-c2c(N)nnc3c4ccccc4n(CCN(C)C)c23)cc1`, testing at 2 µg/mL in experiment [1] gave an inhibition of 0%. The inhibition at 20 µg/mL in experiment [2] is 20.4%. Further, the 50% inhibitory concentration (IC50) is 1000 µM in experiment [6] and “No inhibition” in experiment [7]. The molecule also gave an inhibition at 0.2 µg/mL in experiment [3] of 0%.

Consider `Nc1nnc2c([nH]c3ccccc32)c1-c1ccccc1`, for which the inhibition at 2 µg/mL in experiment [1] worked out at 25.5%. This molecule came in with an inhibition at 20 µg/mL in experiment [2] of 28.5%. The same molecule gave an inhibition at 0.2 µg/mL in experiment [3] of 2.3%. Besides, the IC50 result in experiment [7] and in experiment [5] was “No inhibition” in each case.

In turn, `Nc1[nH]nc2c3ccccc3nc-2c1-c1ccccc1Cl` displayed an inhibition at 2 µg/mL in experiment [1] of 0%. The same molecule registered an inhibition at 20 µg/mL in experiment [2] of 35%. For the same molecule, the values for the IC50 in experiment [6] and in experiment [7] were 316 µM and “No inhibition”, respectively. In experiment [3], 0.2 µg/mL produced 0% inhibition.

In the case of `Cn1c2ccccc2c2nnc(N)c(-c3ccccc3F)c21`, testing at 2 µg/mL in experiment [1] gave an inhibition of 0%. Also, the inhibition at 20 µg/mL in experiment [2] turned out to be 45.3%. Also, in experiment [3], the inhibition at 0.2 µg/mL worked out at 0%. The results for the 50% inhibitory concentration (IC50) in experiment [4] and in experiment [5] were 41.6 µM and “No inhibition”, respectively.

In experiment [1], `Nc1[nH]nc2c3ccccc3nc-2c1-c1ccc(F)cc1` displayed an inhibition at 2 µg/mL of 0%. The molecule also had an inhibition at 20 µg/mL in experiment [2] of 35.1%. The inhibition at 0.2 µg/mL in experiment [3] amounted to 0%. Also, the IC50 result in experiment [7] and in experiment [5] was “No inhibition” in each case.

With `Nc1[nH]nc2c3cc(Br)ccc3nc-2c1-c1ccccc1`, testing at 2 µg/mL in experiment [1] gave an inhibition of 44.3%. This molecule also displayed an inhibition at 20 µg/mL in experiment [2] of 91.4%. Moreover, the half-inhibitory concentration (IC50) in experiment [6] was 63.1 µM; in experiment [4], 25.1 µM. The MIC50 in experiment [8] is 4.17 µg/mL (≈ 12.3 µM). Moreover, 0.2 µg/mL produced 9.2% inhibition in experiment [3].

`CC(C)c1ccc(-c2c(N)nnc3c4ccccc4n(C)c23)cc1` returned an inhibition at 2 µg/mL in experiment [1] of 63.6%. In experiment [2], this molecule had an inhibition at 20 µg/mL of 88%. Further, the IC50 in experiment [6] came to 14.1 µM; in experiment [4], 316 µM. This molecule showed an MIC50 in experiment [8] of 1.42 µg/mL (≈ 4.49 µM). In experiment [3], the inhibition at 0.2 µg/mL was 21.3%.

These data come from ChEMBL document CHEMBL1149191, “Novel pyridazino[4,3-b]indoles with dual inhibitory activity against Mycobacterium tuberculosis and monoamine oxidase” (J Med Chem, 2004).
